Assay results reported in ChEMBL document CHEMBL1777791, “Protective effect of ε-viniferin on β-amyloid peptide aggregation investigated by electrospray ionization mass spectrometry” (Bioorg Med Chem, 2011).
Calls of active or inactive are those of the source. The calls are words filed in the database; no cut-off is given here.

Assays:
[1] = Binding affinity to amyloid beta (1 to 40) assessed as non-covalent protein-compound complex formation at 10 uM using 35% methanol by electrospray ionization mass spectrometry analysis
Outline: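 ESI ion-trap MS by direct infusion at 180 µL/h. Aβ(1-40) and compound mixed 1:1 molar (10 µM) in 35% methanol. Spectra recorded over m/z 150–2000 in positive and negative ion modes at normal scan resolution. Non-covalent complex ions identified.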

[2] = Inhibition of amyloid beta (25 to 35) fibril formation by UV-visible spectrometry analysis
Outline: (§1)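 Aβ(25-35) stock (1 mM) prepared in sterile water at 4 °C by brief vortexing, then sonicated 10 min. Polyphenol stock 1 mg/mL in MeOH. Reaction used 10 mM phosphate buffer, pH 7.2, 100 µM peptide final and polyphenol at 5 or 10 µM final. Fibril formation followed by UV–visible spectrophotometry.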

[3] = Inhibition of amyloid beta (25 to 35) fibril formation at 10 uM by UV-visible spectrometry analysis; outline: as §1
[4] = Inhibition of amyloid beta (1 to 40) fibril formation at 5 uM by UV-visible spectrometry analysis
Outline: (§2)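 Full-length Aβ stock (1 mM) prepared in sterile water at 4 °C by brief vortexing, then sonicated 10 min. Polyphenol stock 1 mg/mL in MeOH. Reaction used 10 mM phosphate buffer, pH 7.2, 50 µM peptide final and polyphenol at 5 or 10 µM final. Fibril formation followed by UV–visible spectrophotometry.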

[5] = Inhibition of amyloid beta (1 to 40) fibril formation at 10 uM by UV-visible spectrometry analysis; outline: as §2
[6] = Inhibition of amyloid beta (1 to 42) fibril formation at 5 uM by UV-visible spectrometry analysis; outline: as §2
[7] = Inhibition of amyloid beta (1 to 42) fibril formation at 10 uM by UV-visible spectrometry analysis; outline: as §2
PC-12 [8] = test: Antiamyloidogenic activity in rat PC12 cells assessed as protection against amyloid beta (25 to 35)-induced cell death at 10 uM after 24 hrs by MTT assay; assay type: functional
Outline: (§3)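 PC12 cells kept in DMEM-Glutamax with 15% heat-inactivated horse serum, 2.5% FBS and antibiotics at 37 °C, 10% CO2, on poly-D-lysine. Seeded 10,000 cells/well and grown 24 h. Aβ was preincubated with or without compound at 37 °C for 48 h, diluted in medium and added (Aβ final 10 µM). After 24 h, MTT 0.5 mg/ml for 3 h at 37 °C, DMSO solubilisation, A595. Read-out is % of control cells.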

PC-12 [9] = test: Antiamyloidogenic activity in rat PC12 cells assessed as protection against amyloid beta (1 to 42)-induced cell death at 10 uM after 24 hrs by MTT assay; assay type: functional; outline: as §3
PC-12 [10] = test: Antiamyloidogenic activity in rat PC12 cells assessed as protection against amyloid beta (1 to 40)-induced cell death at 10 uM after 24 hrs by MTT assay; assay type: functional; outline: as §3
PC-12 [11] = test: Cytotoxicity against rat PC12 cells up to 10 uM after 24 hrs by MTT assay; conditions: pc-12, 24 h

Structure (SMILES) | Activity [1] | IC50 [2] | inhibition [3] | inhibition [4] | inhibition [5] | inhibition [6] | inhibition [7] | Activity (PC-12 [8]) | Activity (PC-12 [9]) | Activity (PC-12 [10]) | Activity (PC-12 [11])
O=C(O)/C=C/c1ccc(O)cc1 | inactive |  |  |  |  |  |  |  |  |  | 
OC[C@H]1O[C@@H](Oc2cc(/C=C/c3ccc(O)cc3)c3c(c2)O[C@H](c2ccc(O)cc2)[C@H]3c2cc(O)cc(O)c2)[C@H](O)[C@@H](O)[C@@H]1O | Active | < 1 µM | 93% | 59% | 97% | 70% | 89% | 80% | 87% | 79% | Non-toxic
Oc1ccc(/C=C/c2cc(O)cc(O)c2)cc1 |  |  | 63% | 22% | 52% |  | 61% |  |  |  | 
